Consider seven molecules from PubChem BioAssay.

Activity calls are given as the source filed them.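 Rule for the calls, unless noted: active = NADPH fluorescence slope more negative than the mean of all samples by about 3 SD, 99.7% confidence; inactive = the rest.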

A short description of test [1]: inhibitors of TNFa-induced NFkB p65 translocation, primary screen, imaging, HUVEC, MLSMR starter and 10KST1 sets (AID 438;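 active = inhibition above 20% together with a positive visual image hit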;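 note: compound added about 3h40 before a 20 min TNFalpha stimulation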;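 for inhibition: signal is the nuclear over cytoplasmic p65 intensity ratio per well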). To be noted: HUVEC TNFa-induced p65 nuclear translocation; cell count: measured here: nuclei count (cytotoxicity indicator), at 2.08 µM; inhibition: at 2 µM, stronger effect = higher value, 0% TNFa-plus-vehicle, 100% no-TNFa wells.
Test [2] in a line: endothelial E-selectin expression blockers – imaging, HUVEC, immunofluorescence, MLSMR starter and 10KST1 sets, primary screen (AID 487;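 active = visually confirmed hit in the image check and inhibition above 20%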;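 for inhibition: signal is fraction of cell area covered by stained E-selectin grains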;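 for nuclei count: 100% = median nuclei count of all wells on the same plate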). To be noted: HUVEC TNFalpha-induced E-selectin immunofluorescence imaging, at 2 µM; inhibition: stronger effect = higher value; nuclei count: measured here: cell number, toxicity.
Test [3] can be described thus: Primary imaging screen for DUSP6 inhibitors that restore phospho-Erk in transfected HeLa cells, chemical complementation (AID 609;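 active = compounds giving at least 50% inhibition in the cell-based MKP-3 phosphatase rescue imaging test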;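 for inhibition: phospho-Erk level distribution per well compared with pooled transfected vehicle control wells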). To be noted: HeLa MKP-3 transfected, phospho-Erk imaging KS statistic, at 10 µM, cells stimulated with TPA for 15 min.
Test [4] concerns the target Dual specificity protein phosphatase 6 (Homo sapiens) (UniProt Q16828). The test is described as above. To be noted: HeLa MKP-3 transfected, phospho-Erk imaging KS statistic; at 10 µM; stronger effect = higher value; cells stimulated with TPA for 15 min.
For test [5], the target named is Voltage-gated potassium channel subunit beta-2 (Rattus norvegicus) (UniProt P62483). In words: inhibitors of rat Kvbeta2 reductase activity – biochemical, NADPH fluorescence, primary screen (AID 622;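 active = fluorescence slope higher than the sample average by over 3 SD, cut at about -0.22 in these data, passing the limit was not always enough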;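 note: slope of raw intensity against log time taken from 70 to 1610 s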). The note with it: recombinant KvBeta, 4-cyanobenzaldehyde reduction, at 10 µM, stronger effect = higher value.
Sequence of Voltage-gated potassium channel subunit beta-2 (Rattus norvegicus) (P62483 whole entry, looked up): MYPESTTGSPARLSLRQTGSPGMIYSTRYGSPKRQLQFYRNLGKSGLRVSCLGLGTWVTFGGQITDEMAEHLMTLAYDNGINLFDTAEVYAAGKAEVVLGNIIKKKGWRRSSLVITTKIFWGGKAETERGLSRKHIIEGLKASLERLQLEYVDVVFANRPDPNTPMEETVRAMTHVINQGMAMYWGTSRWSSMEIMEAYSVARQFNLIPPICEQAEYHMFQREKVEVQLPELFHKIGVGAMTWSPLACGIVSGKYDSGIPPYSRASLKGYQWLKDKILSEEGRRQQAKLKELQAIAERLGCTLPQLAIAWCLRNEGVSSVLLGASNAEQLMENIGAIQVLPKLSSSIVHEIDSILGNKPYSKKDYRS
Test [6] shares this target. In words: enhancers of rat Kvbeta2 NADPH turnover – biochemical, NADPH fluorescence, primary screen (AID 623).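 Note: fluorescence intensity change per second fitted from 20 to 320 s.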 The note with it: Recombinant KvBeta, NADPH fluorescence decrease slope, 10 min; at 10 µM; stronger effect = lower value.
Test [7] addresses Muscarinic acetylcholine receptor M4 (Homo sapiens) (UniProt P08173). Kind of test: M4-linked GIRK flux change, two-sided – cell-based, HEK293 M4/GIRK, thallium flux, BTC-AM, M4 allosteric agonist project, primary screen (AID 625;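 active = fluorescence slope after compound addition differing from the mean of all tested samples at 99.7% confidence, mostly higher but some lower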;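 note: thallium influx through GIRK channels coupled to M4 in HEK293 cells with BTC-AM dye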). To be noted: at 10 µM, actives lie on both sides. In a few lines:
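Material: M4/GIRK1/GIRK2 stable HEK293 cell line. Medium: pH 7.3 thallium assay buffer. Dosing: single compound concentration, 10 µM final. Schedule: 1 h dye loading, 2 min kinetic read. Measured by: kinetic fluorescence with BTC-AM dye. Read-out: post-addition slope, 15–24 s, of baseline-normalized fluorescence. Benchmarks: carbachol and DMSO controls.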

The nature of test [8]: inhibitors of larval lipid processing in zebrafish, primary screen, whole organism, PED6 fluorescence, gall bladder and intestine (AID 686;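 active = a full or partial loss of lipid-probe fluorescence in the fish gall bladder, intestine or both, judged by eye; inactive = no fluorescence loss, or compound toxic to the fish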;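 note: larvae 5 to 7 days old with five fish per well; signal comes from phospholipase A2 cleavage of quenched PED6 carried via bile; overnight exposure to compound and PED6 before scoring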). To be noted: Zebrafish larvae PED6 lipid processing, fluorescence scoring; screened at 20 µM (by protocol). In a few lines:
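System: live zebrafish larvae aged 5-7 days, whole organism; measure: graded gall bladder and intestinal fluorescence inhibition per well; incubation: overnight exposure; reagent: ingested quenched lipid PED6 at 100 nM; signal: By-eye fluorescence microscopy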

A short description of test [9]: loss of swimming-algae plug formation – whole organism, Chlamydomonas reinhardtii, WT vs cilia-less mutant, absorbance, 96-well, primary screen (AID 463189;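 active = inhibition at or above 50% relative to wild type and mutant plate controls; inactive = inhibition below 50%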;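 note: 0% = wild type cc124 cells in DMSO and 100% = ciliumless bld1 mutant cells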). The note with it: Chlamydomonas reinhardtii gravitaxis, OD600 absorbance, 2 days; at 10 µM; stronger effect = higher value.
[10] abbreviates: measured here: cell density z-score.
The mark [11] stands for this setting: measured here: nuclear c-Myc green intensity z-score.
[12] abbreviates: measured here: nuclear pErk red intensity z-score, stronger effect = higher value.

Sequence of Dual specificity protein phosphatase 6 (Homo sapiens) (Q16828 whole entry, looked up): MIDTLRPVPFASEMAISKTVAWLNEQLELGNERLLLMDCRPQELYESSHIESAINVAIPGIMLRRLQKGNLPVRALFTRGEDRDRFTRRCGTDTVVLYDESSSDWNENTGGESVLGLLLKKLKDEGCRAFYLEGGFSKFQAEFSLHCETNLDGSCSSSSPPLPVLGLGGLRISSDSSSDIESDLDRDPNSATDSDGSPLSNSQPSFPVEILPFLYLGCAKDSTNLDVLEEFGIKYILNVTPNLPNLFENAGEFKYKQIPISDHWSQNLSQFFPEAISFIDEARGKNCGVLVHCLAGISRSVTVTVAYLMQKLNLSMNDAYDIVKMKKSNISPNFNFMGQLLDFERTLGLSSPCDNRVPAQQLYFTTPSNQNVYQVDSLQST
Sequence of Muscarinic acetylcholine receptor M4 (Homo sapiens) (P08173 whole entry, looked up): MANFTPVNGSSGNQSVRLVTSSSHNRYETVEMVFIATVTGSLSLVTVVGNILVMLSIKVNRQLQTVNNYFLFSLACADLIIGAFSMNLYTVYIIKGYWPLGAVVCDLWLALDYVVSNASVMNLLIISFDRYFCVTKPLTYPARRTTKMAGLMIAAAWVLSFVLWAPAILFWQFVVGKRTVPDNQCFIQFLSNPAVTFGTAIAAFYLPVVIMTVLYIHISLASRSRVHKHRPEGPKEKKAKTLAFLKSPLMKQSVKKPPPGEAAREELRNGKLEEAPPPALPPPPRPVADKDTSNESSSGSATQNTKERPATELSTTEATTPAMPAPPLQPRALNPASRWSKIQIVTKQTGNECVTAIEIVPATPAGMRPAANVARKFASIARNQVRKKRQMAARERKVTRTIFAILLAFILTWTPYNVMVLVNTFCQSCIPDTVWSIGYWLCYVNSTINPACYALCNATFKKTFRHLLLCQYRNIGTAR

For the molecule `CCOc1cccc(NC(=O)C2CC(=O)NC(=Nc3ccccc3)S2)c1` (stereo unspecified), the cell count in [1] came out at 590. The inhibition in test [1] is -4.7% (inactive); in [2], -27.3% (inactive); in test [4] it was -11.4% (inactive); in test [9] it was 8.03% (inactive). The nuclei count in test [2] was found to be 117%. In addition, the z-score is -0.0327 in [3] (setting [10]), -1.3 in [3] (setting [11]) and -0.145 in test [3] (setting [12]). Besides, the fluorescence slope in test [5] was -0.456 (inactive); in test [7], 0.00448 (inactive). Besides, the NADPH fluorescence slope in test [6] was -1.8e-05 (inactive). Further, the call in test [8] was inactive.

As to `Cc1cc(NC(CC(C)C)C(=O)O)nc(Cc2ccccc2)n1` (stereo unspecified), the cell count in [1] was found to be 372. The inhibition in [1] was -2.8% (inactive); in test [2] it was -117% (inactive); in test [4], 5.42% (inactive); in [9] it was 0.592% (inactive). In addition, in [2], the nuclei count stood at 188%. The z-score in test [3] (setting [10]) was -0.0865; in test [3] (setting [11]), -1.02; in test [3] (setting [12]), 0.665. For the same molecule, the fluorescence slope in [5] is -0.47 (inactive); in test [7], 0.00469 (inactive). Moreover, in test [6], the NADPH fluorescence slope was -0.000155 (inactive). For the same molecule, the molecule was classed as inactive in test [8].

Turning to `CCc1nc(NC2CCCCC2)c(C#N)c2c1COC(C)(C)C2`, the cell count in test [1] stood at 573. The inhibition in test [1] is -9.3% (inactive); in test [2], -95.5% (inactive); in test [4], 29.5% (inactive); in [9], -1.73% (inactive). Moreover, the nuclei count in test [2] is 153%. Further, the z-score in [3] (setting [10]) is 0.843; in [3] (setting [11]) it was -0.37; in test [3] (setting [12]) it was -0.579. The values for the fluorescence slope in [5] and in test [7] were -0.475 (inactive) and 0.00603 (inactive), respectively. In addition, the NADPH fluorescence slope in test [6] was -2.5e-05 (inactive). In [8], the outcome was “inactive; toxic”.

With `CCOC(=O)c1c(C)n(C)c2ccc(O)c(CN3CCCCC3)c12`, the cell count in test [1] was 616. Moreover, the inhibition in [1] was 9.7% (inactive); in test [2], -7.7% (inactive); in test [4], -15.1% (inactive); in [9], 22.8% (inactive). Also, the nuclei count in test [2] stood at 92.8%. Moreover, the values for the z-score in test [3] (setting [10]), in test [3] (setting [11]) and in test [3] (setting [12]) were -0.792, 0.194 and -0.0734, respectively. The fluorescence slope in test [5] was -0.442 (inactive); in test [7], 0.00334 (inactive). Further, in test [6], the NADPH fluorescence slope is -3.9e-05 (inactive). For the same molecule, in test [8], the outcome was inactive.

With `COC(=O)c1[nH]c2cc(OC)ccc2c1NC(=O)CN1CCN(c2cccc(C)c2)C(C)C1` (stereo unspecified), the cell count in [1] stood at 670. The inhibition in test [1] is 1% (inactive); in test [2] it was -108% (inactive); in test [4], -1.12% (inactive); in test [9], 4.21% (inactive). This molecule also had a nuclei count in test [2] of 166%. Further, the z-score in test [3] (setting [10]) is -0.376; in test [3] (setting [11]), -0.924; in test [3] (setting [12]), -0.753. Moreover, the figures for the fluorescence slope in test [5] and in test [7] were -0.429 (inactive) and 0.0042 (inactive), respectively. Also, the NADPH fluorescence slope in [6] is -3.4e-05 (inactive). Moreover, in test [8], the molecule was classed as inactive.

Consider `CCCCc1cc(=O)oc2c(CN3CCCC3)c(O)ccc12`, for which the cell count in test [1] is 600. The inhibition in test [1] is -1.9% (inactive); in test [2], 32.2% (inactive); in test [4], 4.37% (inactive); in [9], -2.81% (inactive). The same molecule came in with a nuclei count in test [2] of 151%. Further, the z-score in [3] (setting [10]) is 0.99; in [3] (setting [11]) it was -0.992; in test [3] (setting [12]), -0.105. Further, the fluorescence slope in test [5] was -0.0163 (inactive); in test [7] it was 0.00474 (inactive). For the same molecule, in test [6], the NADPH fluorescence slope is 5.9e-06 (inactive). Also, in test [8], the result was inactive.

As for `COc1ccc(N2C(=O)C3C(C2=O)C2C=CC3C23CC3)c(OC)c1` (stereo unspecified), in test [1], the cell count was 517. In addition, the inhibition in test [1] is -4.2% (inactive); in test [2] it was 41.1% (inactive); in [4] it was 11.9% (inactive); in test [9], 24.5% (inactive). In [2], this molecule showed a nuclei count of 197%. The values for the z-score in test [3] (setting [10]), in [3] (setting [11]) and in test [3] (setting [12]) were 0.465, -0.843 and 1.05, respectively. Besides, the values for the fluorescence slope in [5] and in test [7] were -0.422 (inactive) and 0.00475 (inactive), respectively. Also, in [6], the NADPH fluorescence slope is -4.3e-05 (inactive). Besides, the molecule was called inactive in test [8].

Broadly, the inhibition is the drop in the measured response relative to a control, in per cent.
